Results reported in ChEMBL document CHEMBL1828606, “Anticancer and radio-sensitizing evaluation of some new thiazolopyrane and thiazolopyranopyrimidine derivatives bearing a sulfonamide moiety” (Eur J Med Chem, 2011).

Columns and labels:
[1] = system: MCF7; assay: Anticancer activity against human MCF7 cells assessed as viable cells at 25 uM after 48 hrs by SRB assay relative to control; format: functional
Summary of the method: (§1)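 MCF7 human breast tumor cells seeded at 10⁴ cells/well and left 24 h to attach. Compounds dissolved in DMSO, added in replicate wells per concentration, 48 h at 37 °C under 5% CO₂. Cells fixed and stained 30 min with 0.4% (wt/vol) SRB in 1% acetic acid. Washed four times with 1% acetic acid, dye recovered in Tris-EDTA, read on an ELISA reader.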

[2] = system: MCF7; assay: Anticancer activity against human MCF7 cells assessed as viable cells at 100 uM after 48 hrs by SRB assay relative to control; format: functional; summary of the method: as §1
[3] = system: MCF7; assay: Anticancer activity against human MCF7 cells assessed as viable cells after 48 hrs by SRB assay; format: functional, cell-based; settings: MCF7, 48 h; summary of the method: as §1
[4] = system: MCF7; assay: Anticancer activity against human MCF7 cells assessed as viable cells at 50 uM after 48 hrs by SRB assay relative to control; format: functional; summary of the method: as §1
[5] = system: MCF7; assay: Anticancer activity against human MCF7 cells assessed as viable cells at 10 uM after 48 hrs by SRB assay relative to control; format: functional; summary of the method: as §1
[6] = system: MCF7; assay: Anticancer activity against 8 Gy gamma-irradiated human MCF7 cells assessed as viable cells after 48 hrs at 25 uM by SRB assay relative to control; format: functional; summary of the method: as §1
[7] = system: MCF7; assay: Anticancer activity against 8 Gy gamma-irradiated human MCF7 cells assessed as viable cells after 48 hrs at 100 uM by SRB assay relative to control; format: functional; summary of the method: as §1
[8] = system: MCF7; assay: Anticancer activity against 8 Gy gamma-irradiated human MCF7 cells assessed as viable cells after 48 hrs by SRB assay; format: functional, cell-based; settings: MCF7, light or radiation study; summary of the method: as §1
[9] = system: MCF7; assay: Anticancer activity against 8 Gy gamma-irradiated human MCF7 cells assessed as viable cells after 48 hrs at 10 uM by SRB assay relative to control; format: functional; summary of the method: as §1
[10] = system: MCF7; assay: Anticancer activity against 8 Gy gamma-irradiated human MCF7 cells assessed as viable cells after 48 hrs at 50 uM by SRB assay relative to control; format: functional; summary of the method: as §1

| IC50 [3] [µM] | IC50 [8] [µM] | Compound | fold change (FC) [1] | fold change (FC) [2] | fold change (FC) [4] | fold change (FC) [5] | fold change (FC) [6] | fold change (FC) [7] | fold change (FC) [9] | fold change (FC) [10] |
| --- | --- | --- | --- | --- | --- | --- | --- | --- | --- | --- |
| 45.2 |  | N#CC1=C(/N=C/c2ccccc2)Oc2nc(Nc3ccc(S(N)(=O)=O)cc3)sc2C1c1ccc(Cl)cc1 (stereo not given) | 0.206 | 0.324 | 0.295 | 0.93 |  |  |  |  |
| 71.7 |  | Cc1ccc(S(=O)(=O)NC2=C(C#N)C(c3ccc(Cl)cc3)c3sc(Nc4ccc(S(N)(=O)=O)cc4)nc3O2)cc1 (stereo not given) | 0.52 | 0.6 | 0.2 | 0.92 |  |  |  |  |
| 74.3 |  | CC(=O)N(C(C)=O)C1=C(C#N)C(c2ccc(Cl)cc2)c2sc(Nc3ccc(S(N)(=O)=O)cc3)nc2O1 (stereo not given) | 0.511 | 0.617 | 0.234 | 0.913 |  |  |  |  |
| 34.6 | 17 | N#CC1=C(/N=C/c2ccc(Cl)cc2)Oc2nc(Nc3ccc(S(N)(=O)=O)cc3)sc2C1c1ccc(Cl)cc1 (stereo not given) | 0.24 | 0.304 | 0.257 | 0.634 | 0.124 | 0.182 | 0.462 | 0.143 |
| 41.9 |  | CC(=O)NC1=C(C#N)C(c2ccc(Cl)cc2)c2sc(Nc3ccc(S(N)(=O)=O)cc3)nc2O1 (stereo not given) | 0.447 | 0.252 | 0.183 | 0.801 |  |  |  |  |
| 47.5 |  | N#CC1=C(NS(=O)(=O)c2ccccc2)Oc2nc(Nc3ccc(S(N)(=O)=O)cc3)sc2C1c1ccc(Cl)cc1 (stereo not given) | 0.492 | 0.361 | 0.239 | 0.697 |  |  |  |  |
| 39.4 | 26.2 | N#CC1=C(N)Oc2nc(Nc3ccc(S(N)(=O)=O)cc3)sc2C1c1ccc(Cl)cc1 (stereo not given) | 0.36 | 0.214 | 0.168 | 0.848 | 0.203 | 0.097 | 0.706 | 0.062 |
| 35.8 | 23.7 | Nc1ncnc2c1C(c1ccc(Cl)cc1)c1sc(Nc3ccc(S(N)(=O)=O)cc3)nc1O2 (stereo not given) | 0.454 | 0.207 | 0.186 | 0.62 | 0.341 | 0.086 | 0.504 | 0.064 |
| 41.6 | 28.4 | NS(=O)(=O)c1ccc(Nc2nc3c(s2)C(c2ccc(Cl)cc2)c2c(nc[nH]c2=O)O3)cc1 (stereo not given) | 0.515 | 0.175 | 0.204 | 0.794 | 0.371 | 0.04 | 0.65 | 0.06 |
| 49.8 |  | N#CC1=C(NC(N)=O)Oc2nc(Nc3ccc(S(N)(=O)=O)cc3)sc2C1c1ccc(Cl)cc1 (stereo not given) | 0.717 | 0.228 | 0.309 | 0.701 |  |  |  |  |
| 52.8 |  | Nc1nc(=S)[nH]c2c1C(c1ccc(Cl)cc1)c1sc(Nc3ccc(S(N)(=O)=O)cc3)nc1O2 (stereo not given) | 0.639 | 0.325 | 0.241 | 0.814 |  |  |  |  |
| 84.1 |  | Nc1nc(=O)[nH]c2c1C(c1ccc(Cl)cc1)c1sc(Nc3ccc(S(N)(=O)=O)cc3)nc1O2 (stereo not given) | 0.56 | 0.654 | 0.265 | 0.9 |  |  |  |  |
| 41.8 |  | NC(=O)C1=C(N)Oc2nc(Nc3ccc(S(N)(=O)=O)cc3)sc2C1c1ccc(Cl)cc1 (stereo not given) | 0.499 | 0.21 | 0.169 | 0.815 |  |  |  |  |
| 43.8 |  | N#CC1=C(NC(=O)CCl)Oc2nc(Nc3ccc(S(N)(=O)=O)cc3)sc2C1c1ccc(Cl)cc1 (stereo not given) | 0.531 | 0.252 | 0.25 | 0.702 |  |  |  |  |
